Our source for the half-life and Ki values is ChEMBL document CHEMBL1137555, “Aminocyclohexylsulfonamides: discovery of metabolically stable alpha(1a/1d)-selective adrenergic receptor antagonists for the treatment of benign prostatic hyperplasia/lower urinary tract symptoms (BPH/LUTS)” (Bioorg Med Chem Lett, 2007).

Series [1] in a line: Metabolic stability in human liver microsomes. It counts as ADME, Microsome. The procedure, abridged: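 Human liver microsomal metabolism assay; read-out was half-life (T1/2, min).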
In general terms: Liver microsomes are vesicles of endoplasmic reticulum, rich in cytochrome P450 enzymes.

The next series deals with D(2) dopamine receptor (Homo sapiens, UniProt P14416). In words: Binding affinity to human cloned dopamine D2 receptor.
Series [2] has as its target T1, Alpha-1B adrenergic receptor (Homo sapiens, UniProt P35368).
T1 sequence (P35368 whole entry): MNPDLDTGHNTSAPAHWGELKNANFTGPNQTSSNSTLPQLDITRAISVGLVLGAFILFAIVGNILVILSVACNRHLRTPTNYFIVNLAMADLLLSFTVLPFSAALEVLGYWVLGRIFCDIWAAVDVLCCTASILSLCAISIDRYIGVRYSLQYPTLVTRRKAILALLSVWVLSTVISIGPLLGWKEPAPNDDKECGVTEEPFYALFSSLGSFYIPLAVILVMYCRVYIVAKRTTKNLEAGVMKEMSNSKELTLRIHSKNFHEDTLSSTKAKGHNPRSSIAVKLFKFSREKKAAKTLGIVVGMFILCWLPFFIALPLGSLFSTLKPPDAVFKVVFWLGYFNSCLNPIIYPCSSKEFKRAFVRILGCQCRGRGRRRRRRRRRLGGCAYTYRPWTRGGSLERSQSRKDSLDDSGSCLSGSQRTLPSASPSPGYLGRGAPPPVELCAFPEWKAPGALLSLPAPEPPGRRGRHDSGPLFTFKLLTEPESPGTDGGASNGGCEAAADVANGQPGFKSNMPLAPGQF
Briefly: Binding affinity to human cloned adrenergic alpha-1b receptor.

Series [3] concerns the target T2, Alpha-1D adrenergic receptor (Homo sapiens, UniProt P25100).
T2 sequence (P25100 whole entry): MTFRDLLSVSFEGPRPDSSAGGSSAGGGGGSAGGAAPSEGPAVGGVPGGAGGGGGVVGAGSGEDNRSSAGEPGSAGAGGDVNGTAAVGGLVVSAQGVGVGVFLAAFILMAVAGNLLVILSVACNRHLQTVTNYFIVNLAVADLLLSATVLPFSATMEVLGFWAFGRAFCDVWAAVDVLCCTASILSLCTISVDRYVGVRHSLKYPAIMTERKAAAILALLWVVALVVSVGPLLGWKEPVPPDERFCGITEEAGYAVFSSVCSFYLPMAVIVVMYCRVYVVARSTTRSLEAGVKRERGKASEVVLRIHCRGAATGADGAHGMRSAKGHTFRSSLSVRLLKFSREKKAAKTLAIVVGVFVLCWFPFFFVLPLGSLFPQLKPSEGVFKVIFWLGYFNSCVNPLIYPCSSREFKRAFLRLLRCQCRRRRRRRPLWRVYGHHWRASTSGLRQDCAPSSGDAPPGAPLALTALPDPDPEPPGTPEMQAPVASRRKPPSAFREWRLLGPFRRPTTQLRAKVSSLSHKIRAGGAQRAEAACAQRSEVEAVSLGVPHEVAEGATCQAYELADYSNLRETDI
Briefly: Binding affinity to human cloned adrenergic alpha-1d receptor.

Series [4] concerns the target T3, Alpha-1A adrenergic receptor (Homo sapiens, UniProt P35348).
T3 sequence (P35348 whole entry): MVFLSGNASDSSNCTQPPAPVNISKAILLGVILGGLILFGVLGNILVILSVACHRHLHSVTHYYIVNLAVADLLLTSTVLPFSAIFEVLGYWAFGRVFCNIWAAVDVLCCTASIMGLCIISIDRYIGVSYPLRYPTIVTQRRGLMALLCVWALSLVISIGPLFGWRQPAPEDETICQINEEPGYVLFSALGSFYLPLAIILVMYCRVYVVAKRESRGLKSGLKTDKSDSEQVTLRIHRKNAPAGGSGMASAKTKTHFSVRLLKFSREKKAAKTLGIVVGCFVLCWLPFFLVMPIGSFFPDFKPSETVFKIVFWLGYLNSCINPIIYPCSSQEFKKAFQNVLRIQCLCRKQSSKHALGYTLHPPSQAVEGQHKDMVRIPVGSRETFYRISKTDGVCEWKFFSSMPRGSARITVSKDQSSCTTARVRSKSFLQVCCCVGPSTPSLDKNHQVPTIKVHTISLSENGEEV
In words: Binding affinity to human cloned adrenergic Alpha-1A receptor.

D(2) dopamine receptor, sequence (P14416 whole entry): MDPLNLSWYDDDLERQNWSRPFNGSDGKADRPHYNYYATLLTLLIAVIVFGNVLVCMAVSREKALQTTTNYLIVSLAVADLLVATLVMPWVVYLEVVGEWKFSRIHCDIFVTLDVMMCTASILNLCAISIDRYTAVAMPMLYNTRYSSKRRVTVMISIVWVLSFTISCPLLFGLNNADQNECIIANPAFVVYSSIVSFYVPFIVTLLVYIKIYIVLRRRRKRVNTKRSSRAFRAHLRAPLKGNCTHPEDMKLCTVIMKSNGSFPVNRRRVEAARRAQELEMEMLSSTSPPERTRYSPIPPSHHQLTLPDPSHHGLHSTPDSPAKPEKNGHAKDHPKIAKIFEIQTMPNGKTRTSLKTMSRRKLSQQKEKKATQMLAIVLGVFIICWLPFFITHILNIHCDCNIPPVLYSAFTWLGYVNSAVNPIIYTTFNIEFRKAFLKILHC

The term half-life denotes the time needed for the level to fall by half in the phase considered. Higher therefore signals slow decline. `COc1ccc(S(=O)(=O)N[C@H]2CC[C@@H](N3CCC(c4ccccc4OCC(F)(F)F)CC3)CC2)cc1OC` registered a half-life in series [1] of 56 min.

On to `COc1ccc(S(=O)(=O)N[C@H]2CC[C@@H](N3CCC(c4ccccc4OC4CC4)CC3)CC2)cc1OC`, for which, in series [1], the half-life worked out at 18 min.

On to `COc1ccc(F)cc1S(=O)(=O)N[C@H]1CC[C@@H](N2CCN(c3ccccc3OC(C)C)CC2)CC1`, for which, in series [1], the half-life is below 2 min.

As to `COc1ccc(Cl)cc1S(=O)(=O)N[C@H]1CC[C@@H](N2CCN(c3ccccc3OC(C)C)CC2)CC1`, the half-life in series [1] was below 2 min.

Molecule `CC(C)Oc1ccccc1N1CCN([C@H]2CC[C@@H](NS(=O)(=O)c3ccc(S(C)(=O)=O)cc3)CC2)CC1` registered a half-life in series [1] of 2.5 min.

As a reminder, the Ki is the equilibrium dissociation constant of an inhibitor or competing ligand from its target. A lower Ki goes with a stronger hold on the target. `CCN([C@H]1CC[C@H](N2CCN(c3ccccc3OC(C)C)CC2)CC1)S(=O)(=O)c1ccc(OC)c(OC)c1` showed an inhibition constant Ki at D(2) dopamine receptor of 2.7 nM.

As to `COc1ccc(S(=O)(=O)N[C@H]2CC[C@H](N3CCN(c4ccccc4OCC(F)(F)F)CC3)CC2)cc1OC`, the inhibition constant Ki was 39 nM in series [2] and 114 nM on D(2) dopamine receptor.

In turn, `COc1ccc(S(=O)(=O)N[C@H]2CC[C@@H](N3CCC(c4ccccc4OCC(F)F)CC3)CC2)cc1OC` came in with a half-life in series [1] of 21 min. Further, the Ki in series [2] was 278 nM; in series [3] it was 8.6 nM; at D(2) dopamine receptor, 228 nM.

As for `COc1ccc(S(=O)(=O)N[C@H]2CC[C@@H](N3CCC(c4ccccc4OC(C)C)CC3)CC2)cc1OC`, the half-life in series [1] was 12 min. Further, the inhibition constant Ki was determined as 1.8 nM in series [4], 151 nM in series [2], 1.7 nM in series [3] and 165 nM on D(2) dopamine receptor.

As to `CC(C)Oc1ccccc1N1CCN([C@H]2CC[C@@H](NS(=O)(=O)c3ccc(Cl)cc3Cl)CC2)CC1`, the half-life in series [1] came to 3.5 min.

In series [1], `COc1ccc(S(=O)(=O)N[C@H]2CC[C@@H](N3CCN(c4ccccc4OC(C)C)CC3)CC2)cc1OC` returned a half-life of 4.9 min. The Ki was found to be 106 nM in series [2], 0.68 nM in series [3] and 136 nM at D(2) dopamine receptor.

In series [1], `COc1ccc(C)cc1S(=O)(=O)N[C@H]1CC[C@@H](N2CCN(c3ccccc3OC(C)C)CC2)CC1` returned a half-life below 2 min.

Consider `CCN([C@H]1CC[C@@H](N2CCN(c3ccccc3OC(C)C)CC2)CC1)S(=O)(=O)c1ccc(OC)c(OC)c1`, for which, at D(2) dopamine receptor, the inhibitory constant (Ki) came to 113 nM.

Take `COc1ccc(S(=O)(=O)N[C@H]2CC[C@@H](N3CCN(c4ccccc4OCC(F)(F)F)CC3)CC2)cc1OC`: the half-life in series [1] was found to be 35 min. Moreover, the Ki worked out at 86 nM in series [2], 0.35 nM in series [3] and 192 nM at D(2) dopamine receptor.

As for `COc1ccc(S(=O)(=O)N[C@H]2CC[C@@H](N3CCC(c4ccccc4OCCF)CC3)CC2)cc1OC`, in series [1], the half-life came to 20 min. The same molecule came in with a Ki on D(2) dopamine receptor of 330 nM.
